In PubChem BioAssay:
Calls of active or inactive are those of the source.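 Rule for the calls, unless noted: active = inhibition of the reporter signal at or above 50%; inactive = inhibition below 50%.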

What was measured:
[1] = inhibitors of TNFa-induced NFkB p65 translocation, primary screen, imaging, HUVEC, MLSMR starter and 10KST1 sets (AID 438;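 active = inhibition above 20% together with a positive visual image hit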;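 note: compound added about 3h40 before a 20 min TNFalpha stimulation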;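 for inhibition: signal is the nuclear over cytoplasmic p65 intensity ratio per well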); conditions: HUVEC TNFa-induced p65 nuclear translocation; cell count: measured here: nuclei count (cytotoxicity indicator), at 2.08 µM; inhibition: at 2 µM, stronger effect = higher value, 0% TNFa-plus-vehicle, 100% no-TNFa wells
[2] = inhibitors of mutant huntingtin aggregation, primary screen, imaging, exon1htt(103Q)mCFP cells, high-content imaging (AID 483;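 active = visual image review flags a hit and inhibition of aggregation exceeds 20%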;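 note: compound exposure lasted 3 days before fixation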;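 for nuclei count: percent of the per-plate median nuclei count of sample wells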); conditions: exon1htt(103Q)mCFP cell line, aggregate imaging, at 2 µM; inhibition of aggregation: stronger effect = higher value; nuclei count: measured here: cell count, toxicity
[3] = inhibitors of E-selectin induction by TNFa, primary screen, imaging, HUVEC, immunofluorescence, MLSMR starter and 10KST1 sets (AID 487;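 active = visually confirmed hit in the image check and inhibition above 20%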;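 for inhibition: signal is fraction of cell area covered by stained E-selectin grains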;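 for nuclei count: 100% = median nuclei count of all wells on the same plate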); conditions: HUVEC TNFalpha-induced E-selectin immunofluorescence imaging, at 2 µM; inhibition: stronger effect = higher value; nuclei count: measured here: cell number, toxicity
[4] = molecular target: Voltage-gated potassium channel subunit beta-2 (Rattus norvegicus) (UniProt P62483); test: KvBeta enzyme negative modulators, primary screen, biochemical, NADPH fluorescence (AID 622;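 active = fluorescence slope higher than the sample average by over 3 SD, cut at about -0.22 in these data, passing the limit was not always enough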;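 note: slope of raw intensity against log time taken from 70 to 1610 s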); conditions: recombinant KvBeta, 4-cyanobenzaldehyde reduction, at 10 µM, stronger effect = higher value
[5] = molecular target: Voltage-gated potassium channel subunit beta-2 (Rattus norvegicus) (UniProt P62483); test: KvBeta positive modulators, primary screen, biochemical, NADPH fluorescence (AID 623;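 active = NADPH fluorescence slope more negative than the mean of all samples by about 3 SD, 99.7% confidence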;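 note: fluorescence intensity change per second fitted from 20 to 320 s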); conditions: Recombinant KvBeta, NADPH fluorescence decrease slope, 10 min; at 10 µM; stronger effect = lower value
[6] = molecular target: Muscarinic acetylcholine receptor M4 (Homo sapiens) (UniProt P08173); test: compounds altering M4/GIRK thallium flux, either direction, primary screen, M4 allosteric agonist project, cell-based, HEK293 M4/GIRK, BTC-AM (AID 625;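 active = fluorescence slope after compound addition differing from the mean of all tested samples at 99.7% confidence, mostly higher but some lower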;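 note: thallium influx through GIRK channels coupled to M4 in HEK293 cells with BTC-AM dye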); conditions: at 10 µM, actives lie on both sides
Method in brief: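 Material: M4/GIRK1/GIRK2 stable HEK293 cell line. Medium: pH 7.3 thallium assay buffer. Dosing: single compound concentration, 10 µM final. Schedule: 1 h dye loading, 2 min kinetic read. Measured by: kinetic fluorescence with BTC-AM dye. Read-out: post-addition slope, 15–24 s, of baseline-normalized fluorescence. Benchmarks: carbachol and DMSO controls.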

[7] = inhibitors of Sendai virus-induced IRF3 signaling, primary screen, TLR/RLR signaling modifier project, cell-based, Sendai virus stimulus, luciferase, 10K MLSCN set (AID 602276;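 active = inhibition at or above 50% at 10 µM; inactive = inhibition below 50%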;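 note: firefly luciferase from ISG56 promoter only with Renilla not read in this screen; 0% = Sendai virus plus DMSO and 100% = medium plus DMSO without virus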); conditions: HEK293 RL24 IRF3 luciferase reporter, at 10 µM, stronger effect = higher value
[8] = inhibitors of poly I:C-induced TLR3 signaling, primary screen, cell-based, poly I:C stimulus, luciferase, 10K MLSCN set (AID 602277); conditions: HEK293-TLR3 RL24 IRF3 luciferase reporter, at 10 µM, stronger effect = higher value

Chain of Muscarinic acetylcholine receptor M4 (Homo sapiens) (P08173 whole entry, looked up): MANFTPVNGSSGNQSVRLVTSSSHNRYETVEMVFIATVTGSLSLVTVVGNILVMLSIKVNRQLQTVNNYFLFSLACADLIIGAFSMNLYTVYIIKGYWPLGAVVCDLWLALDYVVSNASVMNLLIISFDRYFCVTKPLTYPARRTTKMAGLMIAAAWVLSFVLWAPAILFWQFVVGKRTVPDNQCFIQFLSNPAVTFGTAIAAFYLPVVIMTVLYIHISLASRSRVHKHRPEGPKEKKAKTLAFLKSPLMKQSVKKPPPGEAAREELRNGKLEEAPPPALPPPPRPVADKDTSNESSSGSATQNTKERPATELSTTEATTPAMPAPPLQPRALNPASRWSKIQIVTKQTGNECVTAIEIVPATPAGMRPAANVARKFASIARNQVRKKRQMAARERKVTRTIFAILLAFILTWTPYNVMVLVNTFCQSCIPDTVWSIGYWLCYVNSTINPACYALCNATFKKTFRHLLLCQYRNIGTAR
Chain of Voltage-gated potassium channel subunit beta-2 (Rattus norvegicus) (P62483 whole entry, looked up): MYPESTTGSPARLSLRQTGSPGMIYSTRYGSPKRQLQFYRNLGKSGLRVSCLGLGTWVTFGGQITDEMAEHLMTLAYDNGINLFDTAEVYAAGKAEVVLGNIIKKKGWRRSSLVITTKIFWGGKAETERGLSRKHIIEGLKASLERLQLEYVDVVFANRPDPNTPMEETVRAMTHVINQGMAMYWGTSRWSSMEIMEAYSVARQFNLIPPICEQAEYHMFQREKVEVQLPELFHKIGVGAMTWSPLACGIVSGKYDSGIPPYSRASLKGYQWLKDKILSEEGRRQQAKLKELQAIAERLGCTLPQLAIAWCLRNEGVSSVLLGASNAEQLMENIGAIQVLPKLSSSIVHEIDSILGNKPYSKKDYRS

| Structure (SMILES) | cell count [1] | inhibition [1] | inhibition of aggregation [2] | nuclei count [2] [%] | inhibition [3] | nuclei count [3] [%] | fluorescence slope [4] | NADPH fluorescence slope [5] | fluorescence slope [6] | inhibition [7] | inhibition [8] |
| --- | --- | --- | --- | --- | --- | --- | --- | --- | --- | --- | --- |
| CCN(CC)C(=O)CSc1nc2ccccc2c(=O)n1CCC(=O)NCc1ccc(F)cc1 | 471 | -6.6% (inactive) | 15.2% (inactive) | 108 | -22% (inactive) | 112 | -0.516 (inactive) | 5.1e-05 (inactive) | 0.00599 (inactive) | -10.2% (inactive) | -7.71% (inactive) |
| CC(=O)N1CCC2(CC1)CC(=O)c1cc(OCC(=O)NCc3ccc(C)cc3)ccc1O2 | 314 | -4.7% (inactive) | 2.5% (inactive) | 78.3 | -5% (inactive) | 119 | -0.0682 (inactive) | -3.2e-06 (inactive) | 0.00521 (inactive) | 6.64% (inactive) | 5.97% (inactive) |
| CCOC(=O)c1[nH]c2ccc(C)cc2c1N=C(C)N(C)C | 579 | 5.2% (inactive) | -6.9% (inactive) | 100 | -27.2% (inactive) | 108 | -0.563 (inactive) | -6e-05 (inactive) | 0.00488 (inactive) | 20.7% (inactive) | 21.2% (inactive) |
| CCOC(=O)N1CCC(NC(=O)c2ccc3c(c2)N(C)CCS3)CC1 | 368 | -0.7% (inactive) | 17.8% (inactive) | 113 | -131% (inactive) | 126 | -0.0303 (active) | 1.7e-06 (inactive) | 0.00744 (inactive) | 13% (inactive) | 21.9% (inactive) |
| CC(C)N(C(=O)COC(=O)c1ccc(O)cc1)C(C)C | 467 | 1% (inactive) | 12.6% (inactive) | 112 | -8.7% (inactive) | 121 | -0.553 (inactive) | -3.1e-05 (inactive) | 0.00574 (inactive) | 17.3% (inactive) | 14.3% (inactive) |
| CCC(C)(C)NC(=O)C(OC(=O)c1ccco1)c1ccccc1OC (centres undefined) | 610 | -6.2% (inactive) | 11% (inactive) | 87.5 | -4.1% (inactive) | 107 | -0.248 (inactive) | 3.7e-06 (inactive) | 0.00739 (inactive) | 0.26% (inactive) | 8.58% (inactive) |
| COC(=O)C1CCN(C(=O)CSc2nnc(-c3ccncc3)o2)CC1 | 682 | -6.4% (inactive) | 22.4% (inactive) | 59.8 | -9.5% (inactive) | 109 | -0.57 (inactive) | -5.5e-05 (inactive) | 0.0106 (inactive) | -9.36% (inactive) | -15.6% (inactive) |
| CN(Cc1cnn(C)c1)C(=O)c1cc2ccccc2oc1=O | 682 | 13% (inactive) | -9.2% (inactive) | 92.1 | 40% (inactive) | 98.2 | -0.484 (inactive) | -5.1e-05 (inactive) | 0.00454 (inactive) | 11.1% (inactive) | 14% (inactive) |
| Cn1nc(C(=O)Nc2cccc(C(F)(F)F)c2)ccc1=O | 357 | 9.9% (inactive) | -1.2% (inactive) | 100 | -46.7% (inactive) | 104 | -0.576 (inactive) | 4e-05 (inactive) | 0.00652 (inactive) | 5.35% (inactive) | -5.97% (inactive) |
| CCOC(=O)c1c(C)c(C(=O)NCC2CCCO2)c(C)n1C (centres undefined) | 267 | -2% (inactive) | -10.1% (inactive) | 94.7 | -8% (inactive) | 74.6 | -0.461 (inactive) | -6e-06 (inactive) | 0.00685 (inactive) | 14.1% (inactive) | 20.9% (inactive) |
| O=C(Nc1ccc(Cl)cc1)N1CCSCC1 | 358 | 6.3% (inactive) | -8.3% (inactive) | 104 | 37.4% (inactive) | 84.1 | -0.494 (inactive) | -3e-05 (inactive) | 0.00504 (inactive) | -2.29% (inactive) | -14.3% (inactive) |
| CC(=O)N1CCc2cc(S(=O)(=O)NCCC3=CCCCC3)ccc21 | 399 | 3.5% (inactive) | -11.2% (inactive) | 123 | -71.2% (inactive) | 141 | -0.425 (inactive) | 3.5e-05 (inactive) | 0.00546 (inactive) | 12.2% (inactive) | -2.52% (inactive) |
| COCCN(C(=O)Cn1nnc2ccccc21)C(C(=O)NC1CCCC1)c1cc(OC)ccc1OC (centres undefined) | 323 | 9% (inactive) | 7.8% (inactive) | 105 | -246% (inactive) | 112 | -0.491 (inactive) | 0.0001 (inactive) | 0.00575 (inactive) | 2.22% (inactive) | 8.36% (inactive) |
| CC(=O)N1CCc2cc(S(=O)(=O)CCC(=O)N3CCN(c4ccccn4)CC3)ccc21 | 592 | -2.7% (inactive) | 2.8% (inactive) | 107 | -65.1% (inactive) | 94.5 | -0.456 (inactive) | 5.1e-05 (inactive) | 0.0102 (inactive) | -15.2% (inactive) | -27.2% (inactive) |
